According to ChEMBL document CHEMBL4334468, “Exploring Mitochondria-Mediated Intrinsic Apoptosis by New Phytochemical Entities: An Explicit Observation of Cytochrome c Dynamics on Lung and Melanoma Cancer Cells” (J Med Chem, 2019):
The source made the active and inactive calls. The calls are words filed in the database; no cut-off is given here.

Legend:
[1] = tested on: A-375; experiment: Cytotoxicity in human A375 cells assessed as reduction in cell viability incubated for 24 hrs by MTT assay; type: functional, cell-based; settings: Homo sapiens, A-375, 24 h; read-out: IC50
Summary of the method: (§1)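 MTT viability assay on A375 melanoma, A549 lung adenocarcinoma and WI-38 normal lung fibroblast cells after 24 and 48 h treatment. IC50 values are in µM, expressed as mean ± SD.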

[2] = tested on: A-375; experiment: Cytotoxicity in human A375 cells assessed as reduction in cell viability incubated for 48 hrs by MTT assay; type: functional, cell-based; settings: Homo sapiens, A-375, 48 h; read-out: IC50; summary of the method: as §1
[3] = Antioxidant activity assessed as DPPH radical scavenging activity at 1 to 1000 ug/ml incubated for 30 mins by spectrophotometry; type: functional
[4] = Antioxidant activity at 1 to 1000 ug/ml incubated for 90 mins by FRAP assay; type: functional
[5] = tested on: A-375; experiment: Induction of morphological changes in human A375 cells at 20 uM by phase contrast microscopy; type: functional, cell-based
[6] = tested on: A549; experiment: Suppression of cell number in human A549 cells at 20 uM by phase contrast microscopy; type: functional, cell-based
[7] = tested on: A-375; experiment: Suppression of cell number in human A375 cells at 20 uM by phase contrast microscopy; type: functional, cell-based
[8] = tested on: A549; experiment: Induction of morphological changes in human A549 cells assessed as change in shape of cells from spindle to spherical at 1 uM by atomic force microscopy; type: functional, cell-based
[9] = tested on: A-375; experiment: Induction of morphological changes in human A375 cells assessed as change in shape of cells from spindle to spherical at 1 uM by atomic force microscopy; type: functional, cell-based
[10] = tested on: A-375; experiment: Induction of apoptosis in human A375 cells at 1 uM by APOP assay; type: functional, cell-based
[11] = tested on: A549; experiment: Induction of apoptosis in human A549 cells assessed as early apoptotic cells level at 1 uM incubated for 24 hrs by FITC-Annexin V staining based assay (reference value: 0.01%); type: functional
[12] = tested on: A549; experiment: Induction of apoptosis in human A549 cells assessed as late apoptotic cells level at 1 uM incubated for 24 hrs by FITC-Annexin V staining based assay (reference value: 0.02%); type: functional
[13] = tested on: A549; experiment: Induction of apoptosis in human A549 cells assessed as necrosis cells level at 1 uM incubated for 24 hrs by FITC-Annexin V staining based assay (reference value: 0.3%); type: functional
[14] = tested on: A-375; experiment: Induction of apoptosis in human A375 cells at 1 uM incubated for 24 hrs by FITC-Annexin V staining based assay (reference value: 0.03 +/- 0.9%); type: functional
[15] = tested on: A-375; experiment: Induction of apoptosis in human A375 cells at 1 uM by TUNEL assay; type: functional, cell-based
[16] = tested on: A-375; experiment: Antimetastatic activity in human A375 cells assessed as reduction in cell invasion at 10 nM by crystal violet staining based transwell chamber assay; type: functional
Summary of the method: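 Invasion was measured in a transwell chamber, with cells moving across Matrigel toward the lower chamber. Invaded cells were imaged and quantified against untreated control.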

[17] = tested on: A-375; experiment: Antimetastatic activity in human A375 cells assessed as reduction in cell migration at 10 nM by crystal violet staining based transwell chamber assay; type: functional
Summary of the method: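 Transwell chamber migration assay. Cells migrating to the lower side were imaged and quantified against untreated control.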

[18] = tested on: A-375; experiment: Antimetastatic activity in human A375 assessed as inhibition of cell migration rate at 1 nM incubated up to 24 hrs by scratch wound healing assay; type: functional, cell-based
Summary of the method: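 Scratch wound healing assay. The cell-free zone was followed over time up to 24 h, with untreated control wells as reference. Closure was quantified as migration rate.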

[19] = tested on: A-375; experiment: Inhibition of colony formation in human A375 cells at 1 nM by crystal violet staining based assay; type: functional, cell-based
[20] = tested on: A549; experiment: Induction of cell cycle arrest in human A549 cells assessed as accumulation at G0/G1 phase at 10 nM by propodium iodide staining based flow cytometric analysis (reference value: 68%); type: functional
Summary of the method: (§2)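 DNA was stained with propidium iodide and analysed by flow cytometry. Histograms give the fraction of cells in G0/G1, S and G2/M phases.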

[21] = tested on: A-375; experiment: Induction of cell cycle arrest in human A375 cells assessed as accumulation at G0/G1 phase at 10 nM by propodium iodide staining based flow cytometric analysis; type: functional; summary of the method: as §2
[22] = tested on: A-375; experiment: Induction of cell cycle arrest in human A375 cells assessed as accumulation at G2/M phase at 10 nM by propodium iodide staining based flow cytometric analysis; type: functional; summary of the method: as §2
[23] = tested on: A549; experiment: Induction of mitochondrial membrane potential changes in human A549 cells at 1 uM by JC1 staining based fluorimetry; type: functional, cell-based
Summary of the method: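 Mitochondrial membrane potential was assessed with the ratiometric dye JC1. Depolarization appears as lower red and higher green fluorescence, and the red/green intensity ratio was quantified.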

[24] = tested on: A549; experiment: Inhibition of mitochondrial membrane potential in human A549 cells at 1 uM by TMRE staining based assay; type: functional, cell-based
[25] = tested on: A-375; experiment: Induction of apoptosis in human A375 cells assessed as increase in caspase-9 levels at 1 uM incubated for 12 hrs by spectrofluorometry; type: functional, cell-based
[26] = tested on: A549; experiment: Induction of apoptosis in human A549 cells assessed as increase in caspase-8 levels at 1 uM incubated for 12 hrs by spectrofluorometry; type: functional, cell-based
[27] = tested on: A549; experiment: Induction of apoptosis in human A549 cells assessed as increase in caspase-2 levels at 1 uM incubated for 12 hrs by spectrofluorometry; type: functional, cell-based
[28] = tested on: A549; experiment: Induction of DNA damage in human A549 cells after 4 hrs by Raman spectral imaging analysis; type: functional, cell-based
[29] = tested on: A549; experiment: Induction of apoptosis in human A549 cells assessed as cytochrome-c release after 3 to 4 hrs by Raman spectral imaging analysis; type: functional, cell-based
[30] = tested on: A-375; experiment: Induction of apoptosis in human A375 cells assessed as cytochrome-c release after 6 to 8 hrs by Raman spectral imaging analysis; type: functional, cell-based
[31] = tested on: A-375; experiment: Induction of DNA damage in human A375 cells after 4 hrs by Raman spectral imaging analysis; type: functional, cell-based
[32] = tested on: A-375; experiment: Induction of DNA damage in human A375 cells by SERS spectral analysis; type: functional, cell-based
[33] = tested on: A549; experiment: Induction of DNA damage in human A549 cells by SERS spectral analysis; type: functional, cell-based
[34] = tested on: A-375; experiment: Induction of DNA fragmentation in human A375 cells after 4 hrs by agarose gel electrophoresis; type: functional, cell-based
[35] = tested on: A549; experiment: Induction of DNA fragmentation in human A549 cells after 3 hrs by chemometec-DNA fragmentation assay relative to control; type: functional
[36] = tested on: A-375; experiment: Induction of DNA fragmentation in human A375 cells after 3 hrs by chemometec-DNA fragmentation assay relative to control; type: functional, cell-based
[37] = tested on: A-375; experiment: Induction of GSH depletion in human A375 cells by fluorimetry; type: functional, cell-based
[38] = tested on: A549; experiment: Induction of apoptosis related protein expression in human A549 cells assessed as increase in CD40L expression at 20 uM incubated for 12 hrs by apoptosis antibody array; type: functional, cell-based
[39] = tested on: A549; experiment: Induction of apoptosis related protein expression in human A549 cells assessed as increase in CD40 expression at 20 uM incubated for 12 hrs by apoptosis antibody array; type: functional, cell-based
[40] = tested on: A549; experiment: Induction of apoptosis related protein expression in human A549 cells assessed as increase in HSP60 expression at 20 uM incubated for 12 hrs by apoptosis antibody array; type: functional, cell-based

COc1cc(C2Oc3cc(-c4cc(=O)c5c(O)cc(O)cc5o4)ccc3OC2/C=C2\C(=O)ON=C2c2ccc(Cl)cc2)ccc1O (stereo not given)
IC50 [1]: 1200 nM | IC50 [2]: 940 nM | Activity [3]: inactive | Activity [4]: inactive | Activity [5]: Active | Activity [6]: Active | Activity [7]: Active | Activity [8]: Active | Activity [9]: Active | Activity [10]: Active | Activity [11]: 9% | Activity [12]: 38% | Activity [13]: 13% | Activity [14]: 39% | Activity [15]: Active | Activity [16]: Active | Activity [17]: Active | Activity [18]: Active | inhibition [19]: Active | Activity [20]: 31% | Activity [21]: Active | Activity [22]: Active | Activity [23]: Active | inhibition [24]: Active | Activity [25]: Active | Activity [26]: inactive | Activity [27]: Active | Activity [28]: Active | Activity [29]: Active | Activity [30]: Active | Activity [31]: Active | Activity [32]: Active | Activity [33]: Active | Activity [34]: Active | Activity [35]: 14.5% | Activity [36]: Active | Activity [37]: Active | Activity [38]: Active | Activity [39]: Active | Activity [40]: Active
